Laboratory results from ChEMBL document CHEMBL4689842, “EUbOPEN Chemogenomics Library wave 1” (2021).

Legend:
U2OS [1] = test: Multiplex assay against U2OS; format: toxicity, cell-based; settings: human
Summary of the method: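 Cells were classed with CellPathfinder machine-learning gating, first as Hoechst high-intensity objects or normal cells, then (normal cells) as healthy, pyknosed or fragmented nuclei, and finally (pyknosed cells) as mitotic or apoptotic. Staining of live cells at seeding used Hoechst33342, BioTracker Green Microtubule Cytoskeleton Dye, MitoTracker Red and Annexin V Alexa Fluor 680, with imaging on a CQ1 microscope at 37°C and 5% CO2 after compound addition. Tubulin, mitochondrial-mass and membrane-permeability phenotypes are per cents of healthy-nucleus cells.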

U2OS [2] = test: Incucyte cell viability with U2OS; format: toxicity, cell-based; settings: human, 10 µM, compound concentration 10 uM; further: filed as whole numbers so only -1 and 0 and 1 occur
[3] = 12 h, 1 µM, compound concentration 1 uM, replicate 1
[4] = 12 h, 1 µM, compound concentration 1 uM, replicate 2
[5] = 12 h, 10 µM, compound concentration 10 uM, replicate 1
[6] = 12 h, 10 µM, compound concentration 10 uM, replicate 2
[7] = 24 h, 1 µM, compound concentration 1 uM, replicate 1
[8] = 24 h, 1 µM, compound concentration 1 uM, replicate 2
[9] = 24 h, 10 µM, compound concentration 10 uM, replicate 1
[10] = 24 h, 10 µM, compound concentration 10 uM, replicate 2
[11] = 48 h, 1 µM, compound concentration 1 uM, replicate 1
[12] = 48 h, 1 µM, compound concentration 1 uM, replicate 2
[13] = 48 h, 10 µM, compound concentration 10 uM, replicate 1
[14] = 48 h, 10 µM, compound concentration 10 uM, replicate 2
[15] = 0 h, replicate number 1, timepoint 0 hours
[16] = 6 h, replicate number 1, timepoint 6 hours
[17] = 12 h, replicate number 1, timepoint 12 hours
[18] = 18 h, replicate number 1, timepoint 18 hours
[19] = 24 h, replicate number 1, timepoint 24 hours

## Nc1ccc(C(=O)Nc2cccc(-c3nc(N4CCOCC4)c4oc5ncccc5c4n3)c2)cn1
U2OS [1]; [3]
  Population Apoptotic (%): 42%
  Population Fragmented Nuclei (%): 20%
  Population Healthy Nuclei (%): 64%
  Population Hoechst High Intensity Objects (%): 10%
  Population Mitochondria Different-Phenotype (%): 36%
  Population Mitotic Cells (%): 57%
  Population Normal (%): 89%
  Population Pyknosed Nuclei (%): 15%
  Population Tubulin-Different-Phenotype (%): 54%
  Total Cell Count: 215
U2OS [1]; [4]
  Population Apoptotic (%): 9%
  Population Healthy Nuclei (%): 61%
  Population Mitochondria Different-Phenotype (%): 21%
  Population Mitotic Cells (%): 90%
  Population Pyknosed Nuclei (%): 17%
  Population Tubulin-Different-Phenotype (%): 28%
  Total Cell Count: 55
U2OS [1]; [5]
  Population Apoptotic (%): 56%
  Population Fragmented Nuclei (%): 57%
  Population Healthy Nuclei (%): 24%
  Population Hoechst High Intensity Objects (%): 21%
  Population Mitochondria Different-Phenotype (%): 83%
  Population Mitotic Cells (%): 43%
  Population Normal (%): 78%
  Population Pyknosed Nuclei (%): 18%
  Population Tubulin-Different-Phenotype (%): 93%
  Total Cell Count: 191
U2OS [1]; [6]
  Population Apoptotic (%): 51%
  Population Fragmented Nuclei (%): 62%
  Population Healthy Nuclei (%): 15%
  Population Hoechst High Intensity Objects (%): 19%
  Population Mitochondria Different-Phenotype (%): 76%
  Population Mitotic Cells (%): 48%
  Population Normal (%): 80%
  Population Pyknosed Nuclei (%): 22%
  Population Tubulin-Different-Phenotype (%): 90%
  Total Cell Count: 69
U2OS [1]; [7]
  Population Apoptotic (%): 46%
  Population Fragmented Nuclei (%): 16%
  Population Healthy Nuclei (%): 65%
  Population Hoechst High Intensity Objects (%): 7%
  Population Mitochondria Different-Phenotype (%): 31%
  Population Mitotic Cells (%): 53%
  Population Normal (%): 92%
  Population Pyknosed Nuclei (%): 17%
  Population Tubulin-Different-Phenotype (%): 51%
  Total Cell Count: 221
U2OS [1]; [8]
  Population Apoptotic (%): 21%
  Population Fragmented Nuclei (%): 28%
  Population Healthy Nuclei (%): 52%
  Population Hoechst High Intensity Objects (%): 5%
  Population Mitochondria Different-Phenotype (%): 42%
  Population Mitotic Cells (%): 78%
  Population Normal (%): 95%
  Population Pyknosed Nuclei (%): 18%
  Population Tubulin-Different-Phenotype (%): 27%
  Total Cell Count: 57
U2OS [1]; [9]
  Population Apoptotic (%): 80%
  Population Fragmented Nuclei (%): 59%
  Population Healthy Nuclei (%): 14%
  Population Hoechst High Intensity Objects (%): 23%
  Population Mitochondria Different-Phenotype (%): 88%
  Population Mitotic Cells (%): 19%
  Population Normal (%): 76%
  Population Pyknosed Nuclei (%): 26%
  Population Tubulin-Different-Phenotype (%): 81%
  Total Cell Count: 201
U2OS [1]; [10]
  Population Apoptotic (%): 84%
  Population Fragmented Nuclei (%): 60%
  Population Healthy Nuclei (%): 5%
  Population Hoechst High Intensity Objects (%): 19%
  Population Mitochondria Different-Phenotype (%): 100%
  Population Mitotic Cells (%): 15%
  Population Normal (%): 80%
  Population Pyknosed Nuclei (%): 34%
  Population Tubulin-Different-Phenotype (%): 100%
  Total Cell Count: 80
U2OS [1]; [11]
  Population Apoptotic (%): 57%
  Population Fragmented Nuclei (%): 18%
  Population Healthy Nuclei (%): 60%
  Population Hoechst High Intensity Objects (%): 9%
  Population Mitochondria Different-Phenotype (%): 28%
  Population Mitotic Cells (%): 42%
  Population Normal (%): 90%
  Population Pyknosed Nuclei (%): 21%
  Population Tubulin-Different-Phenotype (%): 45%
  Total Cell Count: 240
U2OS [1]; [12]
  Population Apoptotic (%): 25%
  Population Fragmented Nuclei (%): 28%
  Population Healthy Nuclei (%): 53%
  Population Hoechst High Intensity Objects (%): 7%
  Population Mitochondria Different-Phenotype (%): 22%
  Population Mitotic Cells (%): 75%
  Population Normal (%): 92%
  Population Pyknosed Nuclei (%): 17%
  Population Tubulin-Different-Phenotype (%): 24%
  Total Cell Count: 56
U2OS [1]; [13]
  Population Fragmented Nuclei (%): 62%
  Population Healthy Nuclei (%): 5%
  Population Hoechst High Intensity Objects (%): 23%
  Population Mitochondria Different-Phenotype (%): 76%
  Population Normal (%): 76%
  Population Pyknosed Nuclei (%): 31%
  Population Tubulin-Different-Phenotype (%): 66%
  Total Cell Count: 244
U2OS [1]; [14]
  Population Apoptotic (%): 91%
  Population Fragmented Nuclei (%): 65%
  Population Healthy Nuclei (%): 8%
  Population Hoechst High Intensity Objects (%): 16%
  Population Mitochondria Different-Phenotype (%): 100%
  Population Mitotic Cells (%): 8%
  Population Normal (%): 83%
  Population Pyknosed Nuclei (%): 26%
  Population Tubulin-Different-Phenotype (%): 100%
  Total Cell Count: 98
U2OS [2]; [15]
  Growth Rate: 0
U2OS [2]; [16]
  Growth Rate: 1
U2OS [2]; [17]
  Growth Rate: 0
U2OS [2]; [18]
  Growth Rate: 0
U2OS [2]; 18 h, replicate number 2, timepoint 18 hours
  Growth Rate: 1
U2OS [2]; [19]
  Growth Rate: 0

## COc1cc(N2CCC(N(C)C)CC2)ccc1Nc1ncc(Cl)c(Nc2ccccc2P(C)(C)=O)n1
U2OS [2]; [15]
  Growth Rate: 0
U2OS [2]; [16]
  Growth Rate: 0
U2OS [2]; [17]
  Growth Rate: 0
U2OS [2]; [18]
  Growth Rate: 0
U2OS [2]; [19]
  Growth Rate: 0
